Experiments:
Type in all cases: functional
[1] = organism: Rattus norvegicus; test: Antiinflammatory activity in D-adjuvant induced arthritis in rat measured by the change in body weight; parameters: concentration or dose not given beside the values
[2] = tested on: Rattus norvegicus; test: Antiinflammatory activity against D-adjuvant arthritis in uninjected rat paw at the dose of 50 mg/kg by oral administration
How it was run: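 Rat developing adjuvant arthritis screen with oral dosing on a prophylactic protocol. Percent change in body weight versus untreated animals was recorded as a preliminary toxicity sign. Significance was assessed against controls by two-tailed Student's t test, p < 0.05.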

[3] = tested on: Rattus norvegicus; test: Antiinflammatory activity against D-adjuvant arthritis in injected rat paw at the dose of 50 mg/kg by oral administration
[4] = tested on: Rattus norvegicus; test: Antiinflammatory activity against carrageenan induced rat paw edema (CPE), dosed orally
How it was run: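 Male Sprague–Dawley rats (150 ± 10 g), five per group. Compound or vehicle given orally in 0.5% methylcellulose 1 h before subplantar injection of 0.1 mL 1% carrageenan in saline into the right hind paw. Paw volume measured by mercury displacement before dosing and 3 h after carrageenan; the difference is the edema volume. ANOVA with Dunnett's t test.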

Row | SMILES | Activity [1] | inhibition in vivo at 50 mg/kg [2] | inhibition in vivo at 50 mg/kg [3] | Inhibition [4]
1 | O=C(CNC1CCCCCC1)Nc1nc2cc3nc(NC(=O)CNC4CCCCCC4)sc3cc2s1 | 1% | 59% | 6% | 0%
2 | CC1CCC(NCC(=O)Nc2nc3cc4nc(NC(=O)CNC5CCC(C)C5)sc4cc3s2)C1 (stereo unspecified) | -7% | 30% | 11% | 11%
3 | CCOC(=O)c1c2sc(N)nc2cc2nc(N)sc12 | -14% | 0% | 23% | 2%
4 | O=C(CN1CCN(Cc2ccccc2)CC1)Nc1nc2cc3nc(NC(=O)CN4CCN(Cc5ccccc5)CC4)sc3cc2s1 | -6% | 6% | 5% | 26%
5 | CN(CC(=O)Nc1nc2cc3nc(NC(=O)CN(C)C4CCCC4)sc3cc2s1)C1CCCC1 | -18% | 3% | 21% | 6%
6 | O=C(CN1CCC(Cc2ccccc2)CC1)Nc1nc2cc3nc(NC(=O)CN4CCC(Cc5ccccc5)CC4)sc3cc2s1 | -16% | 13% | 15% | 9%
7 | O=C(CN1CCSC1)Nc1nc2cc3nc(NC(=O)CN4CCSC4)sc3cc2s1 | 11% | 27% | 26% | 11%
8 | O=C(CN1CCCCC1CC1CCCCC1)Nc1nc2cc3nc(NC(=O)CN4CCCCC4CC4CCCCC4)sc3cc2s1 (stereo unspecified) | 1% | 0% | 0% | 0%
9 | O=C(CN1CCN(c2ccccn2)CC1)Nc1nc2cc3nc(NC(=O)CN4CCN(c5ccccn5)CC4)sc3cc2s1 | -2% | 16% | 0% | 9%
10 | O=C(CNC1CCCCC1)Nc1nc2cc3nc(NC(=O)CNC4CCCCC4)sc3cc2s1 | 8% | 59% | 3% | 20%
11 | CCN(CC)CC(=O)N(C)c1nc2cc3nc(N(C)C(=O)CN(CC)CC)sc3cc2s1.Cl.Cl | -16% | 16% | 0% | 16%
12 | CC(C)NCC(=O)Nc1nc2cc3nc(NC(=O)CNC(C)C)sc3cc2s1 | 7% | 11% | 9% | 28%
13 | CCN(CC)C(=O)CNc1nc2cc3nc(NCC(=O)N(CC)CC)sc3cc2s1 | -18% | 55% | 58% | 5%
14 | CCN(CC)CC(=O)Nc1nc2c(s1)c(OC)c(Cl)c1nc(NC(=O)CN(CC)CC)sc12 | -11% | 8% | 38% | 17%
15 | O=C(CNc1ccccc1)Nc1nc2cc3nc(NC(=O)CNc4ccccc4)sc3cc2s1 | -11% | 0% | 0% | 0%
16 | CC1CN(CC(=O)Nc2nc3cc4nc(NC(=O)CN5CC(C)NCC5C)sc4cc3s2)C(C)CN1.Cl.Cl.Cl.Cl (stereo unspecified) | -6% | 0% | 0% | 0%
17 | CCN(CC)CC(=O)Nc1nc2c(Cl)c3nc(NC(=O)CN(CC)CC)sc3c(-c3ccccc3)c2s1 | -6% | 7% | 13% | 35%
18 | O=C(CN1CCN(CC(F)(F)F)CC1)Nc1nc2cc3nc(NC(=O)CN4CCN(CC(F)(F)F)CC4)sc3cc2s1 | -13% | 10% | 0% | 25%
19 | CCN(CC)CC(=O)Nc1nc2cc3nc(NC(=O)CN(CC)CC)sc3c(OC)c2s1 | 10% | 0% | 19% | 17%
20 | CCN(CC)CC(=O)Nc1nc2cc3nc(NC(=O)CN(CC)CC)sc3c(Cl)c2s1 | -46% | 100% | 94% | 8%
21 | CCOC(=O)c1c2sc(NC(=O)CN(CC)CC)nc2c(C)c2nc(NC(=O)CN(CC)CC)sc12 | -12% | 50% | 15% | 35%
22 | CCOCCN(CCOCC)CC(=O)Nc1nc2cc3nc(NC(=O)CN(CCOCC)CCOCC)sc3cc2s1 | 0% | 21% | 16% | 0%

Row | SMILES | Activity [1] | inhibition in vivo at 50 mg/kg [2] | inhibition in vivo at 50 mg/kg [3] | Inhibition [4]
23 | O=C(CN1CCN(c2cccc(C(F)(F)F)c2)CC1)Nc1nc2cc3nc(NC(=O)CN4CCN(c5cccc(C(F)(F)F)c5)CC4)sc3cc2s1 | 4% | 73% | 39% | 0%
24 | O=C(CN1CCC(c2ccccc2)CC1)Nc1nc2cc3nc(NC(=O)CN4CCC(c5ccccc5)CC4)sc3cc2s1 | -12% | 12% | 40% | 1%
25 | O=C(CNC1CC1)Nc1nc2cc3nc(NC(=O)CNC4CC4)sc3cc2s1 | 14% | 16% | 0% | 18%
26 | CCN(CC)CC(=O)N(C)c1nc2c(ccc3sc(N(C)C(=O)CN(CC)CC)nc32)s1 | 4% | 34% | 0% | 21%
27 | O=C(CN1CCNCC1)Nc1nc2cc3nc(NC(=O)CN4CCNCC4)sc3cc2s1 | -9% | 27% | 31% | 19%
28 | CCN(CC)CC(=O)Nc1nc2c(s1)c(OC)cc1nc(NC(=O)CN(CC)CC)sc12 | 7% | 51% | 47% | 32%
29 | CCN(CC)CC(=O)Nc1nc2cc3nc(NC(=O)CN(CC)CC)sc3c(Br)c2s1 | -45% | 100% | 80% | 0%
30 | CCN(CC)CCCC(C)Nc1nc2cc3nc(NC(C)CCCN(CC)CC)sc3cc2s1 (stereo unspecified) | -17% | 0% | 0% | 0%
31 | CCOC(=O)CN1CCN(CC(=O)Nc2nc3cc4nc(NC(=O)CN5CCN(CC(=O)OCC)CC5)sc4cc3s2)CC1 | -11% | 0% | 0% | 14%
32 | CC(=O)c1ccc(N2CCN(CC(=O)Nc3nc4cc5nc(NC(=O)CN6CCN(c7ccc(C(C)=O)cc7)CC6)sc5cc4s3)CC2)cc1 | -7% | 0% | 0% | 40%
33 | CCN(CC)CC(=O)Nc1nc2c(C)c3nc(NC(=O)CN(CC)CC)sc3c(Cl)c2s1 | -37% | 16% | 42% | 18%
34 | CCN(CC)CC(=O)Nc1nc2cc3nc(NC(=O)CN(CC)CC)sc3c([N+](=O)[O-])c2s1 | -16% | 12% | 11% | 23%
35 | CN(CC(=O)Nc1nc2cc3nc(NC(=O)CN(C)C4CCCCCCC4)sc3cc2s1)C1CCCCCCC1 | -3% | 29% | 22% | 0%
36 | CCN(CC)CC(=O)Nc1nc2c(ccc3nc(NC(=O)CN(CC)CC)sc32)s1.Cl.Cl | -20% | 36% | 2% | 0%
37 | CCOC(=O)c1c2nc(NC(=O)CN(CC)CC)sc2cc2sc(NC(=O)CN(CC)CC)nc12 | -9% | 0% | 7% | 32%
38 | Cl.Cl.O=C(CN1CCOCC1)Nc1nc2cc3nc(NC(=O)CN4CCOCC4)sc3cc2s1 | -21% | 21% | 18% | 17%
39 | CCN(CC)CC(=O)Nc1nc2cc3nc(N)sc3cc2s1 | -20% | 61% | 34% | 13%
40 | O=C(CN1CCC(N2CCCCC2)CC1)Nc1nc2cc3nc(NC(=O)CN4CCC(N5CCCCC5)CC4)sc3cc2s1 | -3% | 38% | 46% | 0%
41 | CC1CCCC1NCC(=O)Nc1nc2cc3nc(NC(=O)CNC4CCCC4C)sc3cc2s1 (stereo unspecified) | -22% | 0% | 0% | 36%
42 | O=C(CN1CCCCC1CCO)Nc1nc2cc3nc(NC(=O)CN4CCCCC4CCO)sc3cc2s1 (stereo unspecified) | -9% | 5% | 4% | 30%
43 | CCOC(=O)c1c2sc(NC(=O)CN(CC)CC)nc2c(Cl)c2nc(NC(=O)CN(CC)CC)sc12 | -16% | 0% | 0% | 5%
44 | CCN(CC)CC(=O)Nc1nc2c(Cl)c3nc(NC(=O)CN(CC)CC)sc3c(C#N)c2s1.Cl.Cl | -35% | 100% | 80% | 19%

Reference: ChEMBL document CHEMBL1125290, “Bis basic substituted diaminobenzobisthiazoles as potential antiarthritic agents” (1992)
